This note sets out measurements from paper PMC9055277 (RSC Advances, 2020).

In data set [1] the test system is fish sperm DNA (FS-DNA). The data set can be described thus: UV-Vis absorption titration of ligands with FS-DNA. In kind it is binding. Particulars: on addition of FS-DNA; band 335 nm (1S3), 345 nm (2S3). An outline of the steps: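 FS-DNA stock was in Tris–HCl pH 7.4 (A260/A280 > 1.8). Test compound (10 μM, diluted from water stock in Tris–HCl) was titrated with FS-DNA (0–20 μM). Tubes were shaken and incubated 15 min, then scanned 200–800 nm in triplicate. The spectrum of DNA alone was subtracted. Kb came from the Benesi–Hildebrand plot of [DNA]/(εa − εf) vs [DNA] as slope/intercept.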

The test system of data set [2] is FS-DNA bound to EtBr. The data set can be described thus: Fluorescence quenching of EtBr–FS-DNA system. In kind it is binding, fish. The conditions noted are these: EtBr–FS-DNA (DNA : EtBr 10 : 1), ligand 0–70 μM, Stern–Volmer equation. A digest of the protocol: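 FS-DNA stock in Tris–HCl pH 7.4, kept at 4 °C for up to 72 h, with purity checked by A260/A280 > 1.8. EtBr stock (3.0 × 10⁻³ mol L⁻¹, ethanol) was made fresh. DNA and EtBr were premixed 15 min at 25 °C. Ligand was diluted from water stock in Tris–HCl, added, and incubated 15 min. Slits were 5/10 nm. KSV is the slope of I₀/I vs [Q].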

Data set [3] relates to Salmonella typhimurium TA98. The data set can be described thus: Salmonella/microsome test. Format: cell-based.
Data set [4] relates to Salmonella typhimurium TA100. Put plainly: Salmonella/microsome test. Format: cell-based.
[5] abbreviates: TA98, absence of metabolic activation system (−S9).
[6] abbreviates: TA98, presence of metabolic activation system (+S9), 2S3: at 0.40, 0.20 and 0.10 mg per plate.
Setting [7] is: TA100, absence of metabolic activation system (−S9).
[8] abbreviates: TA100, presence of metabolic activation system (+S9).
The mark [9] stands for this setting: −S9, control set of the 2S3 experiment (concentration cell empty).

`NC(=O)COc1cc(OCC(N)=O)c2c(=O)c(OCC(N)=O)c(-c3ccc(OCC(N)=O)c(OCC(N)=O)c3)oc2c1` [1S3, 2,2′,2′′-((2-(3,4-bis(2-amino-2-oxoethoxy)phenyl)-4-oxo-4H-chromene-3,5,7-triyl)tris(oxy))triacetamide]: in data set [1], the Hypochromism was determined as 22.54%. Besides, in data set [2], the “quenching constant KSV” value came out at 18300 M⁻¹. In addition, the “revertant colonies TA98 +S9” value in data set [3] (0.02 mg per plate) is recorded as 9.00 ± 0.44 a3b3; in data set [3] (0.05 mg per plate), 7.80 ± 1.11 a2b3; in data set [3] (0.10 mg per plate), 14.00 ± 2.60 b3; in data set [3] (0.20 mg per plate), 11.20 ± 2.97 b3; in data set [3] (0.40 mg per plate), 7.20 ± 1.68 a1b3. For the same molecule, the “revertant colonies TA98 −S9” value in data set [3] (0.02 mg per plate) is reported as 12.00 ± 1.41 a1b3; in data set [3] (0.05 mg per plate), 14.40 ± 2.20 b3; in data set [3] (0.10 mg per plate), 12.20 ± 0.66 a2b3; in data set [3] (0.20 mg per plate), 13.20 ± 1.01 a1b3; in data set [3] (0.40 mg per plate), 11.60 ± 1.63 a1b3. The “effect on number of revertant colonies (mutagenicity), in words” value in data set [3] (setting [5]), in data set [3] (setting [6]), in data set [4] (setting [7]) and in data set [4] (setting [8]) was “did not cause any detectable increase” each time. Besides, the “revertant colonies TA100 +S9” value in data set [4] (0.02 mg per plate) is listed as 47.00 ± 7.16 a3b3; in data set [4] (0.05 mg per plate), 48.80 ± 12.85 a2b3; in data set [4] (0.10 mg per plate), 62.00 ± 4.95 a3b3; in data set [4] (0.20 mg per plate), 47.00 ± 6.73 a3b3; in data set [4] (0.40 mg per plate) it was 82.20 ± 5.37 a3b3. For the same molecule, the “revertant colonies TA100 −S9” value in data set [4] (0.02 mg per plate) came out at 112.40 ± 3.28 a3b3; in data set [4] (0.05 mg per plate) it was 94.00 ± 8.43 a3b3; in data set [4] (0.10 mg per plate), 85.00 ± 7.17 a3b3; in data set [4] (0.20 mg per plate) it was 80.20 ± 10.65 a2b3; in data set [4] (0.40 mg per plate), 88.80 ± 14.07 a2b3.

In the case of `NC(=O)COc1ccc(-c2cc(=O)c3c(OCC(N)=O)cc(OCC(N)=O)cc3o2)cc1` [2S3, 2,2′-((2-(4-(2-Amino-2-oxoethoxy)phenyl)-4-oxo-4H-chromene-5,7-diyl)bis(oxy))diacetamide], the Hypochromism in data set [1] came out at 20.91%. Moreover, the “quenching constant KSV” value in data set [2] was 19600 M⁻¹. In addition, the “revertant colonies TA98 +S9” value stood at 15.60 ± 2.52 b3 in data set [3] (0.02 mg per plate); 18.40 ± 1.74 b3 in data set [3] (0.05 mg per plate); 25.40 ± 1.83 a2b3 in data set [3] (0.10 mg per plate); 22.00 ± 1.37 a2b3 in data set [3] (0.20 mg per plate); 24.60 ± 2.11 a2b3 in data set [3] (0.40 mg per plate). For the same molecule, the “revertant colonies TA98 −S9” value in data set [3] (0.02 mg per plate) came out at 17.00 ± 1.00 b3; in data set [3] (0.05 mg per plate) it was 17.40 ± 1.12 b3; in data set [3] (0.10 mg per plate) it was 20.00 ± 2.25 b3; in data set [3] (0.20 mg per plate), 16.60 ± 1.80 b3; in data set [3] (0.40 mg per plate), 19.20 ± 2.08 b3. Besides, the “effect on number of revertant colonies (mutagenicity), in words” value is “did not cause an increase” in data set [3] (setting [5]), “statistically significant increase” in data set [3] (setting [6]), “significantly increased” in data set [4] (setting [7]) and “significantly increased” in data set [4] (setting [8]). For the same molecule, the “revertant colonies TA100 +S9” value in data set [4] (0.02 mg per plate) came out at 187.40 ± 18.93 a1b3; in data set [4] (0.05 mg per plate) it was 190.80 ± 11.16 a2b3; in data set [4] (0.10 mg per plate), 196.60 ± 15.75 a2b3; in data set [4] (0.20 mg per plate), 183.60 ± 9.35 a2b3; in data set [4] (0.40 mg per plate), 210.40 ± 2.31 a3b3. Moreover, the “revertant colonies TA100 −S9” value in data set [4] (0.02 mg per plate) is 182.40 ± 9.15 a2b3; in data set [4] (0.05 mg per plate), 195.40 ± 6.96 a3b3; in data set [4] (0.10 mg per plate), 185.60 ± 7.20 a2b3; in data set [4] (0.20 mg per plate) it was 200.00 ± 8.44 a2b3; in data set [4] (0.40 mg per plate), 171.40 ± 8.55 a1b3.

`Nc1ccc([N+](=O)[O-])cc1N` [NPD, 4-nitro-o-phenylenediamine, reference compound]: the “revertant colonies TA98 −S9, positive control” value is given as 4260 ± 291.75 in data set [3] (200 μg mL^−1, −S9, control set of the 1S3 experiment) and 3808.40 ± 221.78 in data set [3] (setting [9]).

Regarding `[N-]=[N+]=[N-].[Na+]` [SA, sodium azide, reference compound], the “revertant colonies TA100 −S9, positive control” value is on record as 1497.2 ± 230.28 in data set [4] (1 μg mL^−1, −S9, control set of the 1S3 experiment) and 1506.40 ± 114.82 in data set [4] (setting [9]).
